This is an account of results in the array DNA melting data of Ke et al. (doi:10.1101/2024.01.08.574731).

Data set [1] is described as follows: folding enthalpy; higher = less favourable; fluorescence melt of hairpins on a sequencing array, two-state fit. The note with it: sodium 0.088 M. Put shortly: (§1)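 Folding enthalpy and melting temperature come from bootstrapped two-state fits to Cy3 fluorescence of library hairpins carrying annealed Cy3 and quencher oligos on a sequenced MiSeq flow cell. Imaging was done in 50 mM Na-HEPES pH 8.0, 25 mM NaCl, stepping by 2.5 °C up to 60 °C, and signals were normalised to pre-quench Cy3 and to control constructs. Results of four replicates were combined by inverse variance, and fitted temperatures were raised by 9.35 °C to match UV melts.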

Data set [2] can be described thus: melting temperature; fluorescence melt of hairpins on a sequencing array, two-state fit, raised by 9.35 °C to match UV melts. The note with it: sodium 0.088 M. Put shortly: as §1

On to GCCGGTTCGAAAGAAGGC (((..(((....)))))), for which, in data set [1], the folding enthalpy was -22.8 kcal/mol. In addition, the Tm in data set [2] came out at 38.8 °C.

Regarding GCCGTACGAAAGTAGGGC (((.(((....))).))), the folding enthalpy in data set [1] is -40.8 kcal/mol. Also, the Tm in data set [2] is 60.1 °C.

Consider GCCGTACGAAAGTATGGC (((.(((....))).))), for which the folding enthalpy in data set [1] was -42.8 kcal/mol. In data set [2], the Tm is 61.4 °C.

Consider GCCGTATCGAAAGATGGC (((..(((....)))))), for which, in data set [1], the folding enthalpy was -9.59 kcal/mol. Also, the Tm in data set [2] came out at 47.4 °C.

GCCGTCCGAAAGGAAGGC (((.(((....))).))): in data set [1], the folding enthalpy is -36.4 kcal/mol. For the same sequence, in data set [2], the Tm was 67 °C.

On to GCCGTCGAAAGACACGGC ((((((....)))..))), for which the folding enthalpy in data set [1] is -27.5 kcal/mol. Also, the Tm in data set [2] was 54.6 °C.

For GCCGTCGAAAGACGCGGC ((((((....)))..))), in data set [1], the folding enthalpy was -15 kcal/mol. In addition, in data set [2], the Tm was 61.3 °C.

For the sequence GCCGTGCGAAAGCAATGC ((..(((....)))..)), the folding enthalpy in data set [1] was -11.2 kcal/mol. In data set [2], the Tm was determined as 39.2 °C.

On to GCCGTGCGAAAGCAGAGC ((..(((....)))..)), for which the folding enthalpy in data set [1] is -13.5 kcal/mol. For the same sequence, the Tm in data set [2] was 51.9 °C.

For GCCGTGCGAAAGCAGGC (((.(((....)))))), the folding enthalpy in data set [1] is -23.7 kcal/mol. Further, the Tm in data set [2] came out at 68.2 °C.

Take GCCGTGCGAAAGCCCAGC ((.(.((....)).).)): in data set [1], the folding enthalpy is -10.3 kcal/mol. Also, the Tm in data set [2] turned out to be 29.4 °C.

As to GCCGTGCGAAAGCCCTGC ((.(.((....)).).)), the folding enthalpy in data set [1] is -9.62 kcal/mol. In data set [2], the Tm stood at 30.3 °C.

For the sequence GCCGTGCGAAAGCCGGGC (((..((....))..))), the folding enthalpy in data set [1] was -15.1 kcal/mol. For the same sequence, in data set [2], the Tm came out at 65.3 °C.

For the sequence GCCGTGCGAAAGCGCCGC ((.(.((....)).).)), the folding enthalpy in data set [1] is -14.4 kcal/mol. The Tm in data set [2] turned out to be 50 °C.

For the sequence GCCGTGGGAAACCGTGGC (((..((....))..))), the folding enthalpy in data set [1] is -28.2 kcal/mol. Also, the Tm in data set [2] was determined as 47.4 °C.

GCCGTTGGAAACAACAGC ((.((((....)))).)): the folding enthalpy in data set [1] is -18.7 kcal/mol. Moreover, the Tm in data set [2] stood at 41.6 °C.

On to GCCTAACGAAAGTTTGGC (((.(((....))).))), for which, in data set [1], the folding enthalpy was -50.4 kcal/mol. Further, the Tm in data set [2] is 54.2 °C.

As to GCCTAAGAAATTAGGC ((((((....)))))), the folding enthalpy in data set [1] was -28.8 kcal/mol. In data set [2], the Tm turned out to be 52.5 °C.

As to GCCTAAGGAAACTTAGAC (.(((((....))))).), the folding enthalpy in data set [1] is -19.8 kcal/mol. For the same sequence, the Tm in data set [2] amounted to 27.8 °C.

In the case of GCCTACACGAAAGTGGGC (((..(((....)))))), the folding enthalpy in data set [1] was -22.2 kcal/mol. Moreover, the Tm in data set [2] is 50.5 °C.

Take GCCTACCGAAAGGTGGC (((.(((....)))))): the folding enthalpy in data set [1] was -25.4 kcal/mol. The Tm in data set [2] is 57 °C.

On to GCCTACCGAAAGGTGGGC (((.(((....))).))), for which the folding enthalpy in data set [1] was -38.6 kcal/mol. In addition, the Tm in data set [2] amounted to 69.1 °C.

For the sequence GCCTACGAAAGTAGTGGC ((((((....)))..))), in data set [1], the folding enthalpy was -24.3 kcal/mol. For the same sequence, the Tm in data set [2] was 48.4 °C.

For the sequence GCCTACGAAAGTATGGGC ((((((....)))..))), the folding enthalpy in data set [1] was -34.8 kcal/mol. In data set [2], the Tm came to 46.5 °C.

Regarding GCCTACGGAAACGCAGGC ((((.((....)).)))), in data set [1], the folding enthalpy was -27.6 kcal/mol. Further, the Tm in data set [2] was 52.6 °C.

Take GCCTAGCGAAAGCGAAGC ((.(.((....)).).)): the folding enthalpy in data set [1] was -16.1 kcal/mol. Also, the Tm in data set [2] was determined as 41.9 °C.

On to GCCTAGCGAAAGCGACGC ((.(.((....)).).)), for which the folding enthalpy in data set [1] was -15.3 kcal/mol. The Tm in data set [2] worked out at 47.8 °C.

Regarding GCCTAGCGAAAGCTCAGC ((..(((....)))..)), the folding enthalpy in data set [1] was -14.6 kcal/mol. The Tm in data set [2] was 34.7 °C.

In the case of GCCTAGCGAAAGCTGAGC ((..(((....)))..)), the folding enthalpy in data set [1] was -10.7 kcal/mol. Moreover, the Tm in data set [2] is 48.8 °C.

Regarding GCCTAGCGAAAGCTGCGC ((..(((....)))..)), the folding enthalpy in data set [1] was -17.6 kcal/mol. Further, the Tm in data set [2] amounted to 49.6 °C.

Take GCCTAGCGAAAGCTGTGC ((..(((....)))..)): the folding enthalpy in data set [1] was -13 kcal/mol. The Tm in data set [2] is 41.2 °C.

Take GCCTAGGGAAACCTGGGC (((.(((....))).))): the folding enthalpy in data set [1] is -38.3 kcal/mol. The Tm in data set [2] worked out at 55.1 °C.

On to GCCTATACGAAAGTAGGC (((..(((....)))))), for which the folding enthalpy in data set [1] was -28.6 kcal/mol. Also, the Tm in data set [2] is 48.3 °C.

On to GCCTATGGAAACACAGGC ((((.((....)).)))), for which, in data set [1], the folding enthalpy was -31.7 kcal/mol. In data set [2], the Tm amounted to 40 °C.

Turning to GCCTATGGAAACATGGGC (((.(((....))).))), the folding enthalpy in data set [1] is -46.6 kcal/mol. Also, in data set [2], the Tm is 51.7 °C.

As for GCCTCCGAAAGGATAGGC ((((((....)))..))), the folding enthalpy in data set [1] was -37.1 kcal/mol. Further, in data set [2], the Tm was 53.2 °C.

In the case of GCCTCCGCGAAAGCGGGC (((..(((....)))))), in data set [1], the folding enthalpy is -5.39 kcal/mol. In addition, in data set [2], the Tm came out at 52.2 °C.
